Laboratory results taken from ChEMBL document CHEMBL1142997 (J Med Chem, 2007).

molecular target: T1, Hydroxycarboxylic acid receptor 3 (Homo sapiens, UniProt P49019); assay: Activity at GPR109b in CHO cells assessed as inhibition of forskolin-induced cAMP generation upto 100 uM; type: functional, cell-based; parameters: scale not given: the % may be the effect or the level left
Outline: (§1)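 Whole-cell adenylyl cyclase FlashPlate cAMP assay on a stable receptor clone (positive clones picked by anti-HA immunostaining). Each well held 50 000 cells, stimulated with 5 µM forskolin. Normalisation: forskolin-stimulated cAMP set at 100%, cAMP from cells without forskolin at 200%. Potency reported as EC50 with number of determinations (n).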

T1 sequence (P49019 whole entry): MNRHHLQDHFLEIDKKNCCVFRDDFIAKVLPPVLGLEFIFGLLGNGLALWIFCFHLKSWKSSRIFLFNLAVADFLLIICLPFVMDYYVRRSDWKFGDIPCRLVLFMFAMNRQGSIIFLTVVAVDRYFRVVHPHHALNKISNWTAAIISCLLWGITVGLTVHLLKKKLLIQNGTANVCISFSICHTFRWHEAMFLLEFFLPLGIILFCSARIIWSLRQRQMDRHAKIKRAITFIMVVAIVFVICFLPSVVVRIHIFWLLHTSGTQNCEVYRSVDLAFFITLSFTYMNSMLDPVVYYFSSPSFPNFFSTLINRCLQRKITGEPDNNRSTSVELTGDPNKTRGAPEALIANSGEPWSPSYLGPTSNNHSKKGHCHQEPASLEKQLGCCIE

Activity	Structure (SMILES)
< 50%	O=C(O)C1=CC(=O)C2(CCc3ccccc32)O1 (stereo not given)
< 50%	CC1(c2cccnc2)OC(C(=O)O)=CC1=O (stereo not given)
< 50%	CC1(c2ccco2)OC(C(=O)O)=CC1=O (stereo not given)
< 50%	COc1cccc(C2(C)OC(C(=O)O)=CC2=O)c1 (stereo not given)
< 50%	Cc1cccc(C2(C)OC(C(=O)O)=CC2=O)c1 (stereo not given)
< 50%	CC1(c2ccncc2)OC(C(=O)O)=CC1=O (stereo not given)

The next lines start with the compound.

Structure (SMILES)	Activity
O=C(O)c1cccnc1	< 50%
Cc1cnc(C(=O)O)c[n+]1[O-]	< 50%
CC1(c2ccccc2)OC(C(=O)O)=CC1=O (single isomer, unassigned; (-))	< 50%
CC1(c2cc(Cl)ccc2Cl)OC(C(=O)O)=CC1=O (stereo not given)	< 50%

species: Homo sapiens; assay: Selectivity for GPR109a over GPR109b; type: functional
Outline: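 Whole-cell cAMP (adenylyl cyclase activation) FlashPlate assay on stable clones expressing GPR109a or GPR109b; clones picked by anti-HA immunostaining. Each clone was optimized separately, using 50 000 cells per well and 5 µM forskolin stimulation. Forskolin-stimulated cAMP was set as 100% and unstimulated cAMP as 200%. Agonist EC50 was measured at each receptor.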

Structure (SMILES)	Selectivity ratio
CC1(c2ccccc2)OC(C(=O)O)=CC1=O (stereo in doubt; 5a)	3

molecular target: T1, Hydroxycarboxylic acid receptor 3; assay: Activity at GPR109b in CHO cells assessed as inhibition of forskolin-induced cAMP generation; type: functional, cell-based; outline: as §1

EC50	Structure (SMILES)
4.9 µM (agonist)	CC1(c2cccc(Br)c2)OC(C(=O)O)=CC1=O (stereo in doubt; 5u)
0.27 µM (agonist)	Cc1ccc(C2(C)OC(C(=O)O)=CC2=O)s1 (stereo not given)
1.8 µM (agonist)	Cc1csc(C2(C)OC(C(=O)O)=CC2=O)c1 (stereo not given)
33 µM (agonist)	CC1(c2cc(F)cc(F)c2)OC(C(=O)O)=CC1=O (stereo not given)
36 µM (agonist)	CC1(c2c(F)cccc2F)OC(C(=O)O)=CC1=O (stereo not given)
1.7 µM (agonist)	CC1(c2csc(Cl)c2)OC(C(=O)O)=CC1=O (stereo in doubt; 5ah)
0.18 µM (agonist)	Cc1cc(C2(C)OC(C(=O)O)=CC2=O)cs1 (single isomer, unassigned; (+))
3.7 µM (agonist)	CC1(c2ccc(Cl)s2)OC(C(=O)O)=CC1=O (stereo not given)
19 µM (agonist)	CC1(c2ccc(F)c(F)c2)OC(C(=O)O)=CC1=O (stereo not given)
16 µM (agonist)	CC1(c2csc(Cl)c2)OC(C(=O)O)=CC1=O (stereo in doubt; (-)-5ah)

Further lines, the compound ahead of its results:

Structure (SMILES)	EC50
CC1(c2ccccc2)OC(C(=O)O)=CC1=O (stereo in doubt; (+)-5a) [ACIFRAN]	3 µM (agonist)
Cc1cc(C2(C)OC(C(=O)O)=CC2=O)cs1 (stereo in doubt; 5aj)	0.18 µM (agonist)
CC1(c2ccccc2)OC(C(=O)O)=CC1=O (stereo in doubt; 5a) [ACIFRAN]	4.2 µM (agonist)
Cc1sc(C2(C)OC(C(=O)O)=CC2=O)cc1Br (stereo not given)	10.4 µM (agonist)
CC1(c2cccc(Cl)c2)OC(C(=O)O)=CC1=O (stereo not given)	22 µM (agonist)
CC1(c2cccc(C(F)(F)F)c2)OC(C(=O)O)=CC1=O (stereo not given)	12.6 µM (agonist)
CC1(c2ccsc2)OC(C(=O)O)=CC1=O (stereo not given)	4.2 µM (agonist)
CC1(c2cccc(I)c2)OC(C(=O)O)=CC1=O (stereo not given)	5.1 µM (agonist)
CCc1cccc(C2(C)OC(C(=O)O)=CC2=O)c1 (stereo not given)	6.2 µM (agonist)
CC1(c2cc(Br)cs2)OC(C(=O)O)=CC1=O (stereo not given)	4.1 µM (agonist)
CC1(c2csc(Cl)c2)OC(C(=O)O)=CC1=O (single isomer, unassigned; (+))	0.69 µM (agonist)
CC1(c2ccc(F)cc2F)OC(C(=O)O)=CC1=O (stereo not given)	24 µM (agonist)
CCC1(c2ccccc2)OC(C(=O)O)=CC1=O (stereo not given)	4.8 µM (agonist)
Cc1cc(C2(C)OC(C(=O)O)=CC2=O)cs1 (stereo in doubt; (-)-5aj)	5 µM (agonist)
CC1(c2csc(Br)c2)OC(C(=O)O)=CC1=O (stereo in doubt; (+)-5ai)	0.37 µM (agonist)
CC1(c2cccc(Br)c2)OC(C(=O)O)=CC1=O (single isomer, unassigned; (+))	14 µM (agonist)
CC1(C2=CCCC2)OC(C(=O)O)=CC1=O (stereo not given)	5.1 µM (agonist)
CC1(c2csc(Br)c2)OC(C(=O)O)=CC1=O (stereo in doubt; 5ai)	1.5 µM (agonist)
CC1(c2ccc(F)cc2)OC(C(=O)O)=CC1=O (stereo not given)	9.9 µM (agonist)
